According to ChEMBL document CHEMBL1155708, “Isoaurostatin, a novel topoisomerase inhibitor produced by Thermomonospora alba” (J Nat Prod, 2001):
Calls of active or inactive are those of the source. No cut-off for these calls is given here.

How the values were obtained:
Nucleic Acid = experiment: Binding affinity to salmon sperm DNA assessed as DNA intercalation by circular dichroism; format: nucleic-acid assay; conditions: Salmonidae
Procedure, shortened: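 CD spectra recorded in 50 mM Tris-HCl pH 8.0 with 100 mM KCl, 1 mM MgCl2 and salmon sperm DNA (25 µg/mL), inhibitor at 0, 10, 30 and 50 µM; spectral change obtained by subtracting the CD of reagent alone from the CD of DNA plus reagent.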

[1] = target: T1, DNA topoisomerase (Bos taurus) (UniProt A0JN73); experiment: Inhibition calf thymus topoisomerase 1 cleavage activity assessed as increase in nicked pBR322 DNA formation after 40 mins by gel electrophoresis
T1 sequence (whole entry): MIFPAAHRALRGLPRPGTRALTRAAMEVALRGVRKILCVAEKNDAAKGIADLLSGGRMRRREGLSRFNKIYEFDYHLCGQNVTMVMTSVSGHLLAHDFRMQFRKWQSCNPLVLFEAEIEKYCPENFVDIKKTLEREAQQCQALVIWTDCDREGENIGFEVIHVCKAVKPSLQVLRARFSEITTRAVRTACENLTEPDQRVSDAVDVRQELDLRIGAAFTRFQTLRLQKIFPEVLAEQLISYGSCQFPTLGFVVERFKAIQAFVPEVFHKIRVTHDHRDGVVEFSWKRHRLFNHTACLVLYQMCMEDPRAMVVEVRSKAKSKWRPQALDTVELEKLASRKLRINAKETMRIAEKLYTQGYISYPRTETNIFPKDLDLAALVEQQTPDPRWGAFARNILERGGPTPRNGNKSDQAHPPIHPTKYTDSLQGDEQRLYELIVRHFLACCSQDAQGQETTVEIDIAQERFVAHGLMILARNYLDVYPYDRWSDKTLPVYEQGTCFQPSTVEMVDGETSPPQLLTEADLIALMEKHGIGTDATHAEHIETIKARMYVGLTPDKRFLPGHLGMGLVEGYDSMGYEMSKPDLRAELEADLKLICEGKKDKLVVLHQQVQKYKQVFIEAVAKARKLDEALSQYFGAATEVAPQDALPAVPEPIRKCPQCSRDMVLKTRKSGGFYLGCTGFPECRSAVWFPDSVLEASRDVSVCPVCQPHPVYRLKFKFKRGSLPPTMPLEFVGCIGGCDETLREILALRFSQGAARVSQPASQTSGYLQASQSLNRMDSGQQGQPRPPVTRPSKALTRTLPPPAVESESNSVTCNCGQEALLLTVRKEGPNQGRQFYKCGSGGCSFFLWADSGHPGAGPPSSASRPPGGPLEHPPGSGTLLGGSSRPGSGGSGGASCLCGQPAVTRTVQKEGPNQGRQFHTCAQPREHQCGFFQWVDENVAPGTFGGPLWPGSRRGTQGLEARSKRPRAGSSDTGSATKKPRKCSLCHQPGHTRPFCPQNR

Structure (SMILES) | Activity (Nucleic Acid) | Activity [1]
COc1cccc2c1C(=O)c1c(O)c3c(c(O)c1C2=O)C[C@@](O)(C(=O)CO)C[C@@H]3O[C@H]1C[C@H](N)[C@H](O)[C@H](C)O1 | Active | –
CC[C@@]1(O)C(=O)OCc2c1cc1n(c2=O)Cc2cc3ccccc3nc2-1 | inactive | Active
O=C1Oc2cc(O)ccc2/C1=C\c1ccc(O)cc1 | inactive | inactive
